Assays:
Serum [1] = assay: Drug level in human serum treated with ADP at 37 degC measured over 24 hrs by HPLC analysis; type: ADME, cell-free
In short: (§1)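 Incubation in human blood serum and in RPMI-1640 at 37 °C for 0.5–24 h. The HPLC peak integration of each nucleotide is followed over time, and half-life comes from the decay. The products AMP and adenosine are seen as HPLC peaks.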

[2] = Drug level in RPMI-1640 medium treated with ADP at 37 degC measured over 24 hrs by HPLC analysis; type: physicochemical; in short: as §1
[3] = Antioxidant activity assessed as inhibition of Fe2+-induced DMPO-OH adduct formation from H2O2 preincubated for 30 secs followed by DMPO/H2O2 addition measured after 150 secs by ESR analysis; type: physicochemical
In short: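 Fenton/ESR spin trapping: 1 mM ammonium iron(II) sulfate was added to 5–500 µM compound, then Tris buffer pH 7.4 (final pH 7.2–7.4). After 30 s, 100 mM DMPO and 100 mM H2O2 were added (stock concentrations). The ESR spectrum was recorded 150 s after H2O2, at room temperature. DMPO-OH adduct expressed as % of control containing FeSO4, H2O2 and DMPO only.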

[4] = Antioxidant activity assessed as ABTS radical scavenging activity after 7 mins; type: physicochemical
In short: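 ABTS radical cation made from 7 mM ABTS with 2.45 mM persulfate (final), kept in the dark at room temperature 12–16 h. It was then diluted in water pH 7.4 to A734 0.80 and mixed with compound or Trolox standard (final 0–60 µM). A734 was read at 7 min. Percent inhibition plotted against concentration; at least three runs, in triplicate.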

[5] = Metal chelating activity assessed as inhibition of Fe2+-ferrozine complex formation at 200 uM after 10 mins relative to control; type: physicochemical
In short: (§2)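 Competitive ferrozine assay. FeSO4 (final 10 µM) and ferrozine (final 20 µM) are mixed with nucleotide in DDW at final 25–200 µM and agitated 10 min at room temperature. Absorbance of the Fe(II)-ferrozine complex is read at 562 nm with and without compound, and inhibition of complex formation is calculated. Three experiments, mean ± S.D.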

[6] = Metal chelating activity assessed as inhibition of Fe2+-ferrozine complex formation after 10 mins; type: physicochemical; in short: as §2
[7] = Half life in human serum at 37 degC by HPLC analysis; type: ADME, cell-free
In short: (§3)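 Nucleotides were incubated in human blood serum or RPMI-1640 at 37 °C for 0.5–24 h. Hydrolysis was followed by the change in HPLC peak integration of each analogue over time, and half-life was derived from this.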

[8] = Half life of the compound in RPMI-1640 medium at 37 degC by HPLC analysis; type: ADME; in short: as §3
Serum [9] = assay: Drug metabolism in human serum assessed as formation of adenosine at 37 degC measured over 24 hrs by HPLC analysis; type: ADME, cell-free; in short: as §1
[10] = Neuroprotective activity against Fe2+-induced oxidative damage in rat primary cortical neurons assessed as cell viability after 24 hrs by MTT assay; type: functional, cell-based; conditions: Cerebral cortex neuron
In short: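 Rat (1-day-old) cortical neurons were grown serum-free in DMEM/F12 with B-27 on poly-ornithine, treated with Ara-C and cultured 5 d. Cells were pretreated with nucleotide (0.01–25 µM), then exposed to FeSO4 3 µM final for 24 h. MTT 1 mg/mL was added for 2 h at 37 °C, formazan dissolved in DMSO, A550 read. Viability given as % of vehicle control; three independent experiments in triplicate.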

| Drug metabolism (Serum [1]) | Drug metabolism [2] | IC50 [3] | IC50 [4] | inhibition (INH) [5] | IC50 [6] | half-life [7] | half-life [8] | Drug metabolism (Serum [9]) | SMILES | EC50 [10] |
| --- | --- | --- | --- | --- | --- | --- | --- | --- | --- | --- |
| metabolite_detected | metabolite_detected |  |  |  |  |  |  |  | Nc1ncnc2c1ncn2[C@@H]1O[C@H](CO)[C@@H](O)[C@H]1O [ADENOSINE] |  |
|  |  | 170 µM | 30 µM | 40% | > 200 µM | 1.5 h | 1.5 h | metabolite_detected | Nc1ncnc2c1ncn2[C@@H]1O[C@H](COP(=O)(O)OP(=O)(O)O)[C@@H](O)[C@H]1O [ADENOSINE DIPHOSPHATE] | 19 µM |

From ChEMBL document CHEMBL3632592, “Identification of Highly Promising Antioxidants/Neuroprotectants Based on Nucleoside 5'-Phosphorothioate Scaffold. Synthesis, Activity, and Mechanisms of Action” (J Med Chem, 2015)
